In series [1] the test system is Huh7.5-4a (ED43) replicon cells. In words: Cytotoxicity assay. The settings on record: ATP levels. The series is classed as cell-based, human. Put shortly: (§1)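 Replicon cells (Huh5-2, Huh7.5-3a or Huh7.5-4a) were seeded at 10^4 per well and grown 24 h in complete DMEM. They were then exposed for three days to serial dilutions of test compound or DMSO solvent. Lysates were assayed for ATP by chemiluminescence, normalised to Bradford total protein. CC50 was obtained by nonlinear regression against log concentration.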

Series [2] can be described thus: Cytotoxicity assay. The series is classed as cell-based. The note with it: human. In a few lines: as §1
The nature of series [3]: Cytotoxicity assay. The note with it: human, Huh7.5-3a (S52) replicon cells. The series is classed as cell-based. Put shortly: as §1
A general note: Replicon systems follow genome replication, usually without infectious particles.

For series [4], the system named is HCV genotype 1b (strain Con1) replicon. As to the kind of experiment: HCV genotype 1b replicon luciferase assay in Huh5-2 cells. The settings on record: EC50 comparison. The series is classed as cell-based, Hepatitis C virus.
A further series relates to HCV NS5A (Con1). The class given is cell-based, Hepatitis C virus. The note with it: Huh5-2 cells; for cell viability (nuclei staining with propidium iodide): 0.5 and 0.05 nM; for NS5A protein levels by indirect immunofluorescence: highest compound concentration used (0.5 nM).
Series [5] deals with HCV genotype 1b (+) strand RNA. As to the kind of experiment: HCV RNA quantification by RT-qPCR in Huh5-2 replicon cells. The class given is cell-based, Hepatitis C virus. The note with it: 0.05 nM compound, Huh5-2 cells, normalized to YWHAZ. A general note: Real-time PCR tracks product formation cycle by cycle.

From paper PMC6682128 (ACS Omega, 2019) come the findings set out here.

For orientation: CC50 means the concentration that lowers cell viability or growth by half. Lower therefore signals greater toxicity to the cells.

Structures are written as SMILES. Where only a bound is given, the exact number is not on record here.

For the compound `COC(=O)N[C@H](C(=O)N1CCC[C@H]1C(=O)Nc1cccc(C#CC#Cc2cccc(NC(=O)[C@@H]3CCCN3C(=O)[C@@H](NC(=O)OC)C(C)C)c2)c1)C(C)C` [2a, Dimethyl((2S,2′S)-((2S,2′S)-(((buta-1,3-diyne-1,4-diylbis(3,1-phenylene))bis(azanediyl))bis(carbonyl))bis(pyrrolidine-2,1-diyl))bis(3-methyl-1-oxobutane-1,2-diyl))dicarbamate], the “CC50, genotype 4a (ED43)” value in series [1] is reported as >200 000 nM. For the same compound, the CC50 at 3 days in the series “Cytotoxicity assay [2]” and in the series “Cytotoxicity assay [3]” was over 200 µM throughout.

Consider `CC(C)[C@H](NC(=O)OCc1ccccc1)C(=O)N1CCC[C@H]1C(=O)Nc1cccc(C#CC#Cc2cccc(NC(=O)[C@@H]3CCCN3C(=O)[C@@H](NC(=O)OCc3ccccc3)C(C)C)c2)c1` [2e, Dibenzyl((2S,2′S)-((2S,2′S)-(((buta-1,3-diyne-1,4-diylbis(3,1-phenylene))bis(azanediyl))bis(carbonyl))bis(pyrrolidine-2,1-diyl))bis(3-methyl-1-oxobutane-1,2-diyl))dicarbamate], for which, in series [4], the “fold less active than 2b” value was determined as 22 fold. In the series “Cytotoxicity assay [2]”, this compound had a cytotoxic concentration (CC50) at 3 days of over 10 µM.

As to `CCOC(=O)N[C@@H](CC(C)C)C(=O)N1CCC[C@H]1C(=O)Nc1cccc(C#CC#Cc2cccc(NC(=O)[C@@H]3CCCN3C(=O)[C@H](CC(C)C)NC(=O)OCC)c2)c1` [2f, Diethyl((2S,2′S)-((2S,2′S)-(((buta-1,3-diyne-1,4-diylbis(3,1-phenylene))bis(azanediyl))bis(carbonyl))bis(pyrrolidine-2,1-diyl))bis(4-methyl-1-oxopentane-1,2-diyl))dicarbamate], in the series with HCV NS5A (Con1), the “cell viability (nuclei staining with propidium iodide)” value was “not affected” and the “NS5A protein levels by indirect immunofluorescence” value is given as “almost undetectable levels”. For the same compound, in series [5], the “HCV RNA replication reduced to (relative to control)” value was about 90%. In addition, the “CC50, genotype 4a (ED43)” value in series [1] was >200 000 nM. Besides, the cytotoxic concentration (CC50) at 3 days in “Cytotoxicity assay [2]” is over 200 µM. In the series “Cytotoxicity assay [3]”, this compound showed a cytotoxic concentration (CC50) at 3 days of over 200 µM.

`CCOC(=O)N[C@@H](C(=O)N1CCC[C@H]1C(=O)Nc1cccc(C#CC#Cc2cccc(NC(=O)[C@@H]3CCCN3C(=O)[C@H](NC(=O)OCC)C(C)C)c2)c1)C(C)C` [2n, Diethyl((2R,2′R)-((2S,2′S)-(((buta-1,3-diyne-1,4-diylbis(3,1-phenylene))bis(azanediyl))bis(carbonyl))bis(pyrrolidine-2,1-diyl))bis(3-methyl-1-oxobutane-1,2-diyl))dicarbamate]: in series [4], the “fold more active than 2b” value is on record as “about 6 fold”. The compound also registered a CC50 at 3 days in the series “Cytotoxicity assay [2]” of over 20 µM.

`COC(=O)N[C@H](CC(C)C)C(=O)N1CCC[C@H]1C(=O)Nc1cccc(C#CC#Cc2cccc(NC(=O)[C@@H]3CCCN3C(=O)[C@@H](CC(C)C)NC(=O)OC)c2)c1` [2p, Dimethyl((2R,2′R)-((2S,2′S)-(((buta-1,3-diyne-1,4-diylbis(3,1-phenylene))bis(azanediyl))bis(carbonyl))bis(pyrrolidine-2,1-diyl))bis(4-methyl-1-oxopentane-1,2-diyl))dicarbamate]: the “CC50, genotype 4a (ED43)” value in series [1] is >200 000 nM. Besides, the “fold more active than 2o” value in series [4] was “about 3 × 10^5 fold”. Moreover, the CC50 at 3 days in “Cytotoxicity assay [2]” and in “Cytotoxicity assay [3]” was over 200 µM throughout.

In the case of `CCOC(=O)N[C@H](CC(C)C)C(=O)N1CCC[C@H]1C(=O)Nc1cccc(C#CC#Cc2cccc(NC(=O)[C@@H]3CCCN3C(=O)[C@@H](CC(C)C)NC(=O)OCC)c2)c1` [2q, Diethyl((2R,2′R)-((2S,2′S)-(((buta-1,3-diyne-1,4-diylbis(3,1-phenylene))bis(azanediyl))bis(carbonyl))bis(pyrrolidine-2,1-diyl))bis(4-methyl-1-oxopentane-1,2-diyl))dicarbamate], the “cell viability (nuclei staining with propidium iodide)” value in the series on HCV NS5A (Con1) is reported as “not affected”. Besides, in the series with HCV NS5A (Con1), the “NS5A protein levels by indirect immunofluorescence” value is “almost undetectable levels”. Moreover, the “HCV RNA replication reduced to (relative to control)” value in series [5] came out at 56%. Further, the “CC50, genotype 4a (ED43)” value in series [1] is >200 000 nM. The CC50 at 3 days in the series “Cytotoxicity assay [2]” and in “Cytotoxicity assay [3]” was over 200 µM in each case.

Consider `COC(=O)N[C@H](C(=O)N1CCC[C@H]1c1nc(-c2ccc(-c3ccc(-c4c[nH]c([C@@H]5CCCN5C(=O)[C@@H](NC(=O)OC)C(C)C)n4)cc3)cc2)c[nH]1)C(C)C` [daclatasvir, reference compound], for which the “CC50, genotype 4a (ED43)” value in series [1] is listed as 17 700 nM. Besides, the CC50 at 3 days in “Cytotoxicity assay [2]” and in the series “Cytotoxicity assay [3]” was 17.7 µM throughout.
